Assay results: PubChem BioAssay AID1525 (The Scripps Research Institute Molecular Screening Center, 2009)
This is one part of the list. Active and inactive are the calls of the source.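 How the source made its calls: active means mean activation over replicates above a set limit taken from the earlier TRPN1 channel primary screen (cut at about 19% in these data); inactive means the rest.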

The compounds below were run on TRPN1 (NOMPC) [Danio rerio] (assay: activators of TRPN1 (NOMPC) cation channel – cell-based, HEK293 TRPN1-YFP, Fluo-8 calcium, counter-screen for TRPML3 agonist project (AID 1525;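 further: 100% = carbachol and 0% = 0.3% DMSO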)). Details: HEK293 zebrafish TRPN1-YFP, Fluo-8 calcium fluorescence; at 3 µM; hits give high values; scaled: carbachol wells 100%, DMSO wells 0%.
Outline: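 Assay system: Zebrafish TRPN1-YFP HEK293 cells | Dosing: One 3 µM compound dose per well | Times: Fluo-8 loading 1 h at 37 °C, then 30 min room temperature | Signal: Fluo-8 calcium, trypan red quencher, 5 s basal, 120 s post-addition | Measure: % activation from max/basal fluorescence ratio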

| SMILES | activation |
| --- | --- |
| COc1ccc(Cl)cc1N(CC(=O)N1CCCCC1)S(C)(=O)=O | 2.78% (inactive) |
| c1ccc2c(C[n+]3csc4ccccc43)cccc2c1 | -0.03% (inactive) |
| CCOC(=O)C1=C(NC(=S)NC(=O)c2ccccc2)c2ccccc2CC1(C)C | 15.5% (inactive) |
| Cc1cccc(C)c1N1CCN(S(=O)(=O)N2CCCCC2)CC1 | 28.3% (active) |
| CC1(C)CCCC2=C1CC1C(=O)N(c3ccccc3)C(=O)C1C2 (stereo not drawn) | -0.48% (inactive) |
| COc1ccc(N(CCC#N)S(=O)(=O)c2ccc(Cl)cc2)cc1 | 0.61% (inactive) |
| CCOc1ccc(S(=O)(=O)N2CCCCCC2)c2ccccc12 | -0.72% (inactive) |
| CCN(CC)S(=O)(=O)c1ccc2c3c(cccc13)C(=O)S2 | -0.76% (inactive) |
| CCN(CC)C(=O)CC1(c2ccccc2OC)CCOC(C(C)C)C1 (stereo not drawn) | -1.47% (inactive) |
| O=C(CC(O)(C(F)(F)F)C(F)(F)F)Nc1ccc(Cl)c(Cl)c1 | 21.3% (active) |
| COc1ccc(-c2noc(CN(C)S(=O)(=O)c3ccc(C)cc3)n2)cc1 | 5.96% (inactive) |
| COc1cc(/C=C(\C#N)c2nc3c(s2)CC(C)CC3)ccc1O (stereo not drawn) | 14% (inactive) |
| CC1CCCC(C)N1C(=O)CN1CCN(c2nc(-c3ccc(F)cc3)cs2)CC1 (stereo not drawn) | 4.68% (inactive) |
| CC1=CC(C)(C)N(C(=O)CSc2nnc(-c3ccccc3)o2)c2ccc(C)cc21 | 0.12% (inactive) |
| O=S(=O)(Nc1ccccc1N1CCOCC1)c1ccc(Cl)s1 | 0.07% (inactive) |
| COc1ccccc1N(CC(=O)N1CCCCC1)S(=O)(=O)c1ccccc1 | 1.91% (inactive) |
| C=C(C)Cn1c(C)cc(C)c(S(=O)(=O)c2ccccc2C)c1=O | -3.19% (inactive) |
| COc1ccc(S(=O)(=O)N2CCCC2)c(C)c1C | 0.75% (inactive) |
